# Screening results deposited in PubChem BioAssay by several laboratories.
# Compounds with a hit are over-represented: about 2.2% of the library has one in this group of screens.
# T cruzi inh: inhibitors of intracellular T. cruzi growth, primary screen, luminescence, NIH3T3 host cells | hit rate 1.4% among 300,000 | inhibition, % (test concentration not listed) | T. cruzi beta-gal in NIH3T3, 90 h;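 active = mean inhibition across valid replicates above about 55%, limit read from the data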;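 also: signal also drops with host cell toxicity which is not excluded here; 0% = plate median of DMSO wells and 100% = zero luminescence signal; higher percent means less beta-gal luminescence so fewer parasites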
#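 Assay system: NIH/3T3 host cells with β-galactosidase reporter T. cruzi; input: 5,000 host fibroblasts per well; compound: single 50 nL compound addition per well in DMSO; timing: ≥90 h infection period, 3 h prior cell attachment; measured by: GalScreen β-gal luminescence, detergent lysis, 60 min; evaluation: percent inhibition of parasite-derived β-gal signal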
# HDAC3 inh: HDAC3 deacetylase inhibitors, primary screen, biochemical, fluorescence, cell-free homogeneous; Histone deacetylase 3 (Homo sapiens), O15379; recombinant HDAC3, fluorogenic peptide/trypsin coupled; inhibition, % at 8.3 µM; hit rate 0.15% among 320,000; in the data active = inhibition above about 26%, passing the limit was not always enough
# Target sequence (O15379 whole entry, looked up): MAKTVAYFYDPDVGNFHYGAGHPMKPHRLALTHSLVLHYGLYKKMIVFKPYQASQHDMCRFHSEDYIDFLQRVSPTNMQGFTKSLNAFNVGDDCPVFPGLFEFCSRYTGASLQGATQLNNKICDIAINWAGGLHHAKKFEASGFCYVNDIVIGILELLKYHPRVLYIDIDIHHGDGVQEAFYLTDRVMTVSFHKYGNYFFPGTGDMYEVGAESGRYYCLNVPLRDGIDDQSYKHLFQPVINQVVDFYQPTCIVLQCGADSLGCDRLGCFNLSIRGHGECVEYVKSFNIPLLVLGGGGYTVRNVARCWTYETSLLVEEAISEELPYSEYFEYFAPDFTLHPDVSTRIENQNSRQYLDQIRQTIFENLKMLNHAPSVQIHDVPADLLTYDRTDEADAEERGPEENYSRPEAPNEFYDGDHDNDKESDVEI
# AI-2 QS modul: Vibrio harveyi AI-2 quorum sensing modulators, primary screen, JMH597 strain, luminescence/OD600 ratio; activity change, % at 7.5 µM; hit rate 0.4% among 300,000; AID 2094, 2009; Vibrio harveyi JMH597 AI-2 luminescence/OD600 ratio, 9 h; stronger effect = lower value; strain lacks LuxN and CqsS sensors; 0 = neutral-control median; in the data active = activity change below about -75%, passing the limit was not always enough;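 also: luminescence divided by OD600 gain over 9 h not by final OD600 alone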
# Efflux pump mplx: inhibitors of Candida efflux pumps in yeast, primary screen, S. cerevisiae, Nile Red, multiplex. S. cerevisiae Candida pump triplex. inhibition, % at 10 µM. hit rate 0.44% among 330,000. AID 485275, 2010;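 active = plate passing quality check with inhibition over a set limit, or well fluorescence over plate mean plus 4 SD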;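 also: Nile Red retained in pooled yeast measured as flow cytometry median fluorescence; 0% = buffer negative control and 100% = Enniatin B positive control; higher means more Nile Red kept so more efflux inhibition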
# PolyA inh: polyadenylation inhibitors in yeast reporter cells, primary screen, luminescence, S. cerevisiae | S. cerevisiae SKY197-pL101 polyadenylation reporter, beta-gal luminescence; efflux-impaired pdr1/pdr3 knockout yeast; score 100 = 6 SD above DMSO | activity score, % at 12 µM | hit rate 0.02% among 300,000 | AID 1875, 2009;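 active = lowest replicate activity score at least 50, where 100 means six control SD above control mean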;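 also: yeast exposed to compound for 9 h at 30 °C; higher score means more reporter readthrough which indicates perturbed polyadenylation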
# * marks the source's active call; other numbers are inactive results; i = inactive; ? = inconclusive; / = no result given; ! = not confirmed by another sample.
SMILES,T cruzi inh,HDAC3 inh,AI-2 QS modul,Efflux pump mplx,PolyA inh
Cc1ccc(-c2nc3cccnc3s2)cc1NC(=O)C1c2ccccc2Oc2ccccc21,0.4,/,-1.7,/,-4.0
O=c1c2cc(NC(=S)NCCCN3CCC(Cc4ccccc4)CC3)ccc2nc2n1CCCCC2,57.2*,-0.9,12.6,-0.2,19.7
O=C(Nc1nc(-c2ccc(Cl)s2)cs1)c1cccs1,75.8*,-4.6,-2.3,0.0,-13.4
CCCC(=O)N(c1ccc(OCC)cc1)S(=O)(=O)c1ccc2c3c(cccc13)C(=O)N2C,15.1,-12.6,17.5,-0.3,-26.0
Fc1ccc(NC(=S)Nc2ccccc2N2CCOCC2)cc1Cl,-1.9,1.7,14.9,0.3,-10.1
O=C(Oc1csc(=S)n1C(=O)c1ccccc1)c1ccccc1,-3.5,36.6*,14.1,-0.1,8.7
COc1ccc(C(=O)C2CCCN(Cc3cccc4c3OCO4)C2)cc1OC (stereo not drawn),62.0*,4.8,17.2,0.1,16.0
Cc1ccc(C(=O)Nc2nc(-c3ccccn3)cs2)s1,/,2.0,/,0.6,/
CC(C)c1ccc(NC(=O)NC2CCN(CC(=O)Nc3cccc4ccccc34)CC2)cc1,55.6*,2.6,i,0.1,-3.2
Cc1ccc(S(=O)(=O)Nc2cccc(-c3ccc4nnc(C)n4n3)c2)s1,12.1,3.6,17.7,0.3,-5.0
Cc1cc(C)nc(-n2nc(C)c3c(C(F)(F)F)cc(=O)[nH]c32)n1,1.9,-2.3,5.6,0.0,-8.7
O=C(CCc1ccc(S(=O)(=O)NCc2ccccc2)cc1)N1CCN(Cc2ccc3c(c2)OCO3)CC1,58.7*,/,7.8,0.0,2.5
Cc1[nH]c2ccccc2c1C(=O)COC(=O)c1ccc([N+](=O)[O-])s1,74.2*,10.1,-128.1*,-0.2,-89.5
COc1cc(C(=O)OCC(=O)NC2CCCCC2)cc(OC)c1OC,/,-3.3,/,0.4,/
Cc1ccc2cc(/C=N/NC(=O)[C@H]3C[C@@H]3c3ccccc3)c(Cl)nc2c1,55.5*,-1.7,29.4,0.1,-8.0
COc1ccc2cc(C(c3nnnn3C(C)(C)C)N3CCc4ccccc4C3)c(=O)[nH]c2c1 (stereo not drawn),/,7.5,/,-0.4,/
CCCN(CC(=O)Nc1ccccc1C)C(=O)CCl,78.3*,7.5,/,0.0,0.8
C/C(=N\N(Cc1ccccc1)c1ccccc1)c1cccnc1,62.3*,-0.7,7.0,0.0,-1.9
O=[N+]([O-])c1cc(Oc2cccnc2)cc([N+](=O)[O-])c1,60.5*,-0.5,15.9,0.0,-10.6
Cc1nnn(C23CC4CC(CC(CC(=O)Nc5ccc(C)c(C)c5)(C4)C2)C3)n1,16.2,7.2,31.1,0.2,20.3
CCCCCc1ccc(CC(=O)N2CCOCC2)cc1,-0.5,-3.5,37.0,0.1,22.9
OCCC1CN(Cc2ccc3nonc3c2)CCN1Cc1ccsc1 (stereo not drawn),70.4*,-4.3,4.3,0.0,2.7
O=C(CSc1nc(Cc2ccccc2)nc2ccccc12)c1ccc2c(c1)OCCO2,37.1,5.6,33.2,0.0,4.4
Cc1cccc(NC(=O)COC(=O)c2ccc3c(c2)OCO3)c1C,-2.5,7.6,-8.8,-0.1,6.7
Cc1cccc2cc(CNCC3CCCO3)c(Cl)nc12 (stereo not drawn),-9.8,3.6,16.6,-0.1,19.2
SMILES,T cruzi inh,HDAC3 inh,AI-2 QS modul,Efflux pump mplx,PolyA inh
Cc1cc(F)ccc1S(=O)(=O)N1CCCOC1CNC(=O)C(=O)NC1CCCC1 (stereo not drawn),-4.9,3.9,19.0,0.0,26.1
CC(C)(C)C1CCc2[nH]c3ccccc3c(=O)c2C1 (stereo not drawn),59.1*,-10.7,8.4,-0.1,-8.3
O=C(CN1CCN(c2ccc(O)cc2)CC1)Nc1ccc2c(c1)OCCCO2,/,-7.6,/,0.0,/
COc1ccc(N2C3=C(CC4=C2CC(C)(C)CC4=O)C(=O)CC(C)(C)C3)cc1,63.6*,8.9,23.5,0.0,3.6
CCOc1cc(/C=C2\SC(=S)N(NS(=O)(=O)c3ccc(C)cc3)C2=O)ccc1O,-6.1,3.2,113.8,0.3,-3.5
Cc1ccc(C(=O)CSc2nnc(-c3ccncc3)n2C)cc1,-3.8,?,34.4,0.0,?
O=C1C=C(c2ccc3[nH]ccc3c2)C[C@@H](c2ccc(Cl)cc2)C1,/,-1.0,/,0.4,/
Cc1cccc(C)c1NC(=O)C(C)N1CCCCC1 (stereo not drawn),-11.1,-2.5,1.3,-0.1,4.2
Cc1ccccc1-c1nc(CN2CCCC(C(=O)NCCCN3CCOCC3)C2)c(C)o1 (stereo not drawn),66.5*,-2.2,1.3,0.0,14.3
Nc1ccc(Br)c2c1C(=O)c1ccccc1C2=O,7.2,5.4,17.1,0.1,-31.2
CC1Cc2ccccc2N1CC(=O)Nc1cccc(S(N)(=O)=O)c1 (stereo not drawn),0.0,-7.5,9.3,0.0,-1.6
CC(C(=O)N(C)Cc1ccccc1)N1CCN(C/C=C/c2ccccc2)CC1 (stereo not drawn),60.4*,-1.0,11.1,0.1,1.2
Cc1nn(C)c(C(=O)Nc2ccc(S(=O)(=O)NC34CC5CC(CC(C5)C3)C4)cc2)c1Br,59.2*,-8.0,4.5,0.1,-23.6
Cc1[nH]c2ccccc2c1CN1CCC(Cc2ccccc2)CC1,93.9*,-1.1,4.4,-0.1,-6.2
COc1ccc(NC(=O)c2cc3ccccn3n2)cc1,-1.6,-3.9,13.2,-0.1,-11.9
Nc1ccc(S(=O)(=O)c2ccccc2)nc1,-4.5,6.5,4.5,0.0,-4.4
COc1ccc(C(CNC(=O)c2oc3ccc(Br)cc3c2C)N2CCCCC2)cc1 (stereo not drawn),54.6*,-4.5,10.1,-0.1,-6.3
CCOc1ncccc1C(=O)NNC(=O)c1cccc(S(=O)(=O)Nc2ccc(OC)cc2)c1,5.0,0.5,17.1,-1.1,16.8
CS(=O)(=O)N1CCc2cc(-c3csc(NC(=O)C(c4ccccc4)c4ccccc4)n3)ccc21,60.8*,7.7,-3.9,0.1,8.5
CCCNC(=O)c1ccc2c(=O)c(O)c(-c3ccc(C)cc3)[nH]c2c1,-19.9,-4.0,9.6,-0.1,6.9
COc1cccc(C(=O)OCC(=O)NCCCc2ccccc2)c1,-7.4,7.5,-13.7,0.0,-20.3
CN(C)CCCN=Cc1c(O)n(Cc2ccc3c(c2)OCO3)c(=O)c2ccccc12,74.6*,9.3,0.8,0.0,4.2
COc1ccc(N)cc1-n1c(C)ccc1C,-16.7,-4.9,25.3,0.2,8.1
